High-throughput results: PubChem BioAssay, several laboratories
Most compounds without a hit are left out; they make up all but 29% or so of the library.
CYP2C19 inhib: human CYP2C19 inhibition; CYP2C19 Supersomes, luciferin-H EGE luminescence, 30 min; inhibition, % at 5 µM; 96,000 compounds, 21% hits;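 active means CYP2C19 inhibition above a set limit at 5 µM in the primary screen, cut at about 50% in these data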;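 further: plate controls were negative control wells for no effect and 2.5 mM tranylcypromine positive control for full effect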
CYP2C9 inh: blocks human cytochrome P450 2C9; 96,000 compounds, 20% hits; CYP2C9 Supersomes, luciferin-H conversion, luminescence; P11712; inhibition, % at 5 µM; AID 777;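 active means blocking of liver enzyme CYP2C9 beyond about 50% at 5 µM, limit read from the data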
Target sequence (P11712 whole entry, looked up): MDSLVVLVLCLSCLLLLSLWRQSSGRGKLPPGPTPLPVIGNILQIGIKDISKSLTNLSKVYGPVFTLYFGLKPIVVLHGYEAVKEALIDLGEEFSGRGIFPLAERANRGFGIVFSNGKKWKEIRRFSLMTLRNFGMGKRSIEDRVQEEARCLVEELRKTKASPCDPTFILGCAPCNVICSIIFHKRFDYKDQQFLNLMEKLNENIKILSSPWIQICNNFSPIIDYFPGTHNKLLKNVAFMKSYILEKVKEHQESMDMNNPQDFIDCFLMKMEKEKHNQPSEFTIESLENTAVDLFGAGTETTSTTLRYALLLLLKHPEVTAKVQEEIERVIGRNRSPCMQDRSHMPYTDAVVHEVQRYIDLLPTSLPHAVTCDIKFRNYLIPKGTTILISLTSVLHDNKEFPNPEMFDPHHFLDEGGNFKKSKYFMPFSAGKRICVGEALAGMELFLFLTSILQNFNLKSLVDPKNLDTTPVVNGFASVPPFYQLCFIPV
CYP2C19 act: increases human CYP2C19 enzyme activity; recombinant CYP2C19, luciferin-H EGE luminescence; active compounds read high; 0 = fully inhibited enzyme, 1 = untreated enzyme; 96,000 tested, under 10 active; activation factor at 5 µM; P33261;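 active means activation factor of at least 2 at 5 µM in the primary screen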;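 further: 0 = wells with 2.5 mM tranylcypromine and 1 = vehicle-only wells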
CYP2C9 activ: CYP2C9 (human) activation | P11712 | recombinant CYP2C9, luciferin-H conversion, luminescence; active compounds read high; factor 1 = untreated enzyme, 0 = blocked | activation factor at 5 µM | 96,000 compounds, 1.4% hits | AID 1024;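 active means activation factor of 2 or more for CYP2C9 at a 5 µM dose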;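 further: 0 = sulfaphenazole-blocked wells and 1 = vehicle-only wells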
Ecoli WT expand: growth inhibitors of E. coli BW25113 wild type. OD600 absorbance. growth inhibition, % at 100 µM. 98,000 compounds, 0.15% hits. AID 710;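 active means growth inhibition above about 50% at one test dose, limit read from the data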;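 further: growth measured after 20 h incubation at 37 °C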
Ecoli tolC: growth inhibitors of E. coli BW25113 tolC mutant. OD615. growth inhibition, % at 10 µM (by protocol). 65,000 compounds, 2.2% hits. AID 573;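 active means growth inhibition at or above a cutoff equal to the mean over every tested compound plus 3 SD, cut at about 60% in these data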;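 further: growth measured after 20 h incubation at 37 °C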
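signal = optical density read at 615 nm | test system = E. coli ΔtolC::kan strain BW25113 | timing = 20 h compound exposure of bacteria at 37 °C | buffer or medium = LB medium plus 50 µg/mL kanamycin | compound dosing = 10 µM final, single dose | evaluation = % inhibition of E. coli growth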
* = called active by the depositor.

For CC(=O)Nc1cccc(C(=O)NC(C)c2ccc(S(N)(=O)=O)cc2)c1 (stereo not given) the results were CYP2C19 inhib -6, CYP2C9 inh 7, CYP2C19 act 1.1, CYP2C9 activ 0.9 and Ecoli WT expand 6.
For COc1cccc(CNC(=O)C2CCCN(S(=O)(=O)c3cnc[nH]3)C2)c1 (stereo not given) the results were CYP2C19 inhib 92*, CYP2C9 inh 77*, CYP2C19 act 0.1, CYP2C9 activ 0.2, Ecoli WT expand -6 and Ecoli tolC -4.
Screening CCOC(=O)CC(=O)CSc1nc2ccccc2c(=O)n1-c1ccc(C(=O)NCCOC)cc1 returned CYP2C19 inhib 74*, CYP2C9 inh 78*, CYP2C19 act 0.3, CYP2C9 activ 0.2 and Ecoli WT expand -10.
CC(=O)Nc1ccc(C(=S)NCc2ccco2)cc1 was read as CYP2C19 inhib 33, CYP2C9 inh 13, CYP2C19 act 0.7, CYP2C9 activ 0.9 and Ecoli WT expand -2.
`CN1CCN(C(=O)CSc2nc(-c3cccs3)cc(-c3cccs3)c2C#N)CC1` gave CYP2C19 inhib 86*, CYP2C9 inh 78*, CYP2C19 act 0.1, CYP2C9 activ 0.2, Ecoli WT expand -2 and Ecoli tolC 7.
For Cc1nnc(SCC(=O)NC(C)c2ccccc2)[nH]c1=O (stereo not given) the results were CYP2C19 inhib -3, CYP2C9 inh 4, CYP2C19 act 1, CYP2C9 activ 1, Ecoli WT expand 0 and Ecoli tolC -23.
For COc1cc(C2C(C#N)=C(N)Oc3cc(C)oc(=O)c32)cc2c1OCO2 (stereo not given) the results were CYP2C19 inhib 20, CYP2C9 inh 54*, CYP2C19 act 0.8, CYP2C9 activ 0.5, Ecoli WT expand 8 and Ecoli tolC -5.
`CCOC(=O)c1csc(NC(=O)c2ccc(S(=O)(=O)N(C)C)cc2)n1` gave CYP2C19 inhib 6, CYP2C9 inh 10, CYP2C19 act 0.9, CYP2C9 activ 0.9, Ecoli WT expand -3 and Ecoli tolC -2.
O=C(Nc1ccccc1)N1CCN(c2nc3ccccc3s2)CC1 was read as CYP2C19 inhib 63*, CYP2C9 inh 59*, CYP2C19 act 0.4, CYP2C9 activ 0.4, Ecoli WT expand 3 and Ecoli tolC 28.
`S=C1NC2=C(C(c3ccc(Br)cc3)N1)N1CCC2CC1` (stereo not given) gave CYP2C19 inhib 12, CYP2C9 inh 2, CYP2C19 act 0.9, CYP2C9 activ 1 and Ecoli WT expand 2.
For CCOC(=O)c1cnc2c(-c3ccccc3)c(C)nn2c1N the results were CYP2C19 inhib 8, CYP2C9 inh 13, CYP2C19 act 0.9, CYP2C9 activ 0.9, Ecoli WT expand -3 and Ecoli tolC -12.
O=C1c2sc3nc4ccccc4n3c2C(=O)N1c1ccccc1Cl was read as CYP2C19 inhib -10, CYP2C9 inh 60*, CYP2C19 act 1.1, CYP2C9 activ 0.4, Ecoli WT expand -4 and Ecoli tolC 18.
`CN(C)S(=O)(=O)c1cccc(C(=O)OCC(=O)Nc2sccc2C#N)c1` gave CYP2C19 inhib 0, CYP2C9 inh 23, CYP2C19 act 1, CYP2C9 activ 0.8 and Ecoli WT expand -2.
`O=S(=O)(c1ccc(Br)cc1)N1CCN(c2ccc3nnc(-c4ccccc4)n3n2)CC1` gave CYP2C19 inhib 60*, CYP2C9 inh 80*, CYP2C19 act 0.4, CYP2C9 activ 0.2 and Ecoli WT expand -12.
For Cc1ccc(-n2nc(C(=O)NCc3ccc(C)o3)c3c4ccccc4n(C)c3c2=O)cc1 the results were CYP2C19 inhib -2, CYP2C9 inh 7, CYP2C19 act 1, CYP2C9 activ 0.9 and Ecoli WT expand -6.
`CCOC(=O)c1c(Nc2ccccc2)sc(/C=C2\C=Nc3ccccc32)c1O` gave CYP2C19 inhib 32, CYP2C9 inh 73*, CYP2C19 act 0.7, CYP2C9 activ 0.3 and Ecoli WT expand -7.
For Cn1c(SCC(=O)c2ccc(F)cc2)nc2cccnc21 the results were CYP2C19 inhib 85*, CYP2C9 inh -15, CYP2C19 act 0.2, CYP2C9 activ 1.1, Ecoli WT expand 2 and Ecoli tolC -8.
CC(NC(=O)C1CCCN(S(=O)(=O)c2cccs2)C1)c1ccccc1 (stereo not given) was read as CYP2C19 inhib 59*, CYP2C9 inh 95*, CYP2C19 act 0.4, CYP2C9 activ 0, Ecoli WT expand -1 and Ecoli tolC -1.
Screening O=C(NCc1cccnc1)C1c2ccccc2C(=O)N1Cc1ccccc1 (stereo not given) returned CYP2C19 inhib 63*, CYP2C9 inh 22, CYP2C19 act 0.4, CYP2C9 activ 0.8 and Ecoli WT expand 6.
COc1ccc(NS(=O)(=O)c2cc(C)ccc2OC)cc1OC was read as CYP2C19 inhib 82*, CYP2C9 inh 41, CYP2C19 act 0.2, CYP2C9 activ 0.6, Ecoli WT expand -1 and Ecoli tolC -5.
Cc1cc2nn(-c3cccc4ccccc34)nc2cc1NC(=O)c1cccs1 was read as CYP2C19 inhib 30, CYP2C9 inh 29, CYP2C19 act 0.7, CYP2C9 activ 0.7 and Ecoli WT expand -12.
Screening COc1cc(O)oc1C=Nc1ccc(C(F)(F)F)cc1 returned CYP2C19 inhib 42, CYP2C9 inh 22, CYP2C19 act 0.6, CYP2C9 activ 0.8 and Ecoli WT expand -3.
`COc1ccc(C2CC(c3ccc(Cl)cc3Cl)Nc3nc(N)nn32)cc1` (stereo not given) gave CYP2C19 inhib 44, CYP2C9 inh 37, CYP2C19 act 0.6, CYP2C9 activ 0.6, Ecoli WT expand 10 and Ecoli tolC 26.
`Cc1cc(CCN2CCC(=O)NC2=O)ccc1OC(C)C` gave CYP2C19 inhib 51*, CYP2C9 inh 7, CYP2C19 act 0.5, CYP2C9 activ 0.9, Ecoli WT expand 4 and Ecoli tolC -12.
COc1ccc(S(=O)(=O)N(CCc2ccccc2)CC(=O)O)cc1Cl was read as CYP2C19 inhib 2, CYP2C9 inh 12, CYP2C19 act 1, CYP2C9 activ 0.9 and Ecoli WT expand -5.
Screening CC(C)CCNC(=O)CN(Cc1cccs1)C(=O)CCC(=O)Nc1nccs1 returned CYP2C19 inhib 20, CYP2C9 inh 29, CYP2C19 act 0.8, CYP2C9 activ 0.7 and Ecoli WT expand 0.
`COc1cc(C2C(C(=O)c3cccs3)=C(O)C(=O)N2Cc2ccco2)cc(OC)c1OC` (stereo not given) gave CYP2C19 inhib -2, CYP2C9 inh 22, CYP2C19 act 1, CYP2C9 activ 0.8, Ecoli WT expand 0 and Ecoli tolC 1.
For COC(=O)CSc1snnc1-c1ccc(F)cc1 the results were CYP2C19 inhib 66*, CYP2C9 inh 5, CYP2C19 act 0.3, CYP2C9 activ 0.9 and Ecoli WT expand -6.
`O=C(c1cccc(COCC(F)(F)C(F)F)c1)N1CCN(c2ccccc2)CC1` gave CYP2C19 inhib 46, CYP2C9 inh 36, CYP2C19 act 0.5, CYP2C9 activ 0.6, Ecoli WT expand -2 and Ecoli tolC 15.
COc1cccc(CNc2nc3nc(C)cc(=O)n3[nH]2)c1 was read as CYP2C19 inhib -7, CYP2C9 inh 4, CYP2C19 act 1.1, CYP2C9 activ 1 and Ecoli WT expand 2.
